In ChEMBL document CHEMBL1122441, “Structure-activity relationships of synthetic antibiotic analogues of anisomycin” (1983):
In brackets after ≈: the same amount, converted by molar mass.

Legend:
Actinomyces israelii = experiment: Antibacterial activity against Actinomyces israelii, activity expressed as inhibitory zone (mm, diameter); assay type: functional
How it was run: (§1)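 Agar diffusion: disks loaded with 0.05 mg drug (stock 1 mg/mL in Me2SO-EtOH 1:9) on brain-heart infusion agar seeded 1:100 with 48-h anaerobe culture grown in thioglycolate broth; incubated anaerobically at 37 °C for 24 h; zone diameter measured in mm.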

Bacteroides fragilis = experiment: Antibacterial activity against Bacteroides fragilis, activity expressed as […] inhibitory zone (mm, diameter); assay type: functional
How it was run: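 Agar diffusion vs B. fragilis grown in thioglycolate broth: 0.05 mg drug per paper disk (stock 1 mg/mL, Me2SO-EtOH 1:9), brain-heart infusion agar seeded with 48-h culture at 1:100, anaerobic 37 °C, 24 h; zone diameter in mm.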

Clostridium novyi = experiment: Antibacterial activity against Clostridium novyi, activity expressed as inhibitory zone (mm, diameter); assay type: functional; how it was run: as §1
Candida albicans [1] = experiment: Antifungal activity against Candida albicans, activity expressed as […] inhibitory zone (mm, diameter); assay type: functional
How it was run: (§2)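 Yeast grown in Sabouraud's dextrose broth, 24-h culture seeded 1:100 into agar; paper disks carrying 0.05 mg drug (from 1 mg/mL stock in Me2SO-EtOH 1:9); 37 °C, read after 48 h as zone diameter (mm).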

Epidermophyton floccosum [2] = experiment: Antifungal activity against Epidermophyton floccosum, activity expressed as inhibitory zone (mm, diameter); assay type: functional
How it was run: (§3)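 Dermatophytes grown in Sabouraud's dextrose broth, 4-5 day cultures seeded 1:100 into agar; disks with 0.05 mg drug (1 mg/mL stock, Me2SO-EtOH 1:9); grown and tested at 28 °C, zone diameter (mm) read after 48 h.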

Epidermophyton floccosum [3] = experiment: Antifungal activity against Epidermophyton floccosum, activity expressed as minimum inhibitory concentration (ug/mL); assay type: functional
Entamoeba histolytica [4] = experiment: Antiprotozoal activity measured as the conc for 100% inhibition of Entamoeba histolytica; assay type: functional, organism-based
How it was run: (§4)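 E. histolytica (J 190) grown 48 h at 37 °C in modified Boeck Drbohlav medium, pooled; 0.6 × 10^6 organisms inoculated into 10 mL medium with drug at 32 to 0.06 µg/mL, incubated 48 h.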

Entamoeba histolytica [5] = experiment: Antiprotozoal activity measured as the conc for 95-[…]% inhibition of Entamoeba histolytica; assay type: functional, organism-based
Cutibacterium acnes = experiment: Antibacterial activity against Propionibacterium acnes, activity expressed as inhibitory zone (mm, diameter); assay type: functional; how it was run: as §1
Saccharomyces cerevisiae [6] = experiment: Antifungal activity against Saccharomyces cerevisiae, activity expressed as inhibitory zone (mm, diameter); assay type: functional; how it was run: as §2
Saccharomyces cerevisiae [7] = experiment: Antifungal activity against Saccharomyces cerevisiae, activity expressed as minimum inhibitory concentration (ug/mL).; assay type: functional
Tritrichomonas suis [8] = experiment: Antiprotozoal activity measured as the conc for 100% inhibition of Trichomonas foetus; assay type: functional, organism-based
How it was run: (§5)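 Protozoa grown 48 h (T. vaginalis in TYM 721, T. foetus in TYM 359, E. histolytica J 190 in modified Boeck Drbohlav medium, 37 °C) and pooled; 0.6 × 10^6 organisms into 10-mL tubes with drug 32 to 0.06 µg/mL, 48 h; inhibition scored microscopically against untreated controls as 100, >95, 95-25 or <25%.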

Tritrichomonas suis [9] = experiment: Antiprotozoal activity measured as the conc for 95-[…]% inhibition of Trichomonas foetus; assay type: functional, organism-based
Tritrichomonas suis [10] = experiment: Antiprotozoal activity measured as the conc for <[…]% inhibition of Trichomonas foetus; assay type: functional, organism-based
Tritrichomonas suis [11] = experiment: Antiprotozoal activity measured as the conc for >95% inhibition of Trichomonas foetus; assay type: functional, organism-based; how it was run: as §5
Streptococcus pyogenes = experiment: Antibacterial activity against Streptococcus pyogenes C, activity expressed as inhibitory zone (mm, diameter); assay type: functional; how it was run: as §1
Trichomonas vaginalis [12] = experiment: Antiprotozoal activity measured as the conc for 100% inhibition of Trichomonas vaginalis; assay type: functional, organism-based; how it was run: as §5
Trichomonas vaginalis [13] = experiment: Antiprotozoal activity measured as the conc for 95-[…]% inhibition of Trichomonas vaginalis; assay type: functional, organism-based
Trichomonas vaginalis [14] = experiment: Antiprotozoal activity measured as the conc for >95% inhibition of Trichomonas vaginalis; assay type: functional, organism-based; how it was run: as §5
Trichophyton benhamiae [15] = experiment: Antifungal activity against Trichophyton mentagrophytes, activity expressed as inhibitory zone (mm, diameter); assay type: functional, Arthroderma benhamiae; how it was run: as §3
Trichophyton benhamiae [16] = experiment: Antifungal activity against Trichophyton mentagrophytes, activity expressed as minimum inhibitory concentration (ug/mL).; assay type: functional, Arthroderma benhamiae
Candida albicans [17] = experiment: Antifungal activity against Candida albicans, activity expressed as minimum inhibitory concentration (ug/mL); assay type: functional
How it was run: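 Tube dilution in Sabouraud's dextrose broth (ca. 3 mL/tube) at 37 °C; inoculum from 24-h yeast culture, 1:1000 in saline. Drug dissolved in Me2SO-EtOH (1:9), stock 3.2 mg/mL; twofold serial dilutions 32 to 0.06 µg/mL. Read after 48 h; MIC = lowest concentration with no visible growth.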

Entamoeba histolytica [18] = experiment: Antiprotozoal activity measured as the conc for >95% inhibition of Entamoeba histolytica; assay type: functional, organism-based; how it was run: as §4
Entamoeba histolytica [19] = experiment: Antiprotozoal activity measured as the conc for <[…]% inhibition of Entamoeba histolytica; assay type: functional, organism-based
Trichomonas vaginalis [20] = experiment: Antiprotozoal activity measured as the conc for <[…]% inhibition of Trichomonas vaginalis; assay type: functional, organism-based
[21] = Epidermophyton floccosum, read-out: MIC
[22] = Saccharomyces cerevisiae, read-out: MIC
[23] = Trichophyton benhamiae, read-out: MIC
[24] = Candida albicans, read-out: MIC

SMILES | Inhibitory zone (Actinomyces israelii) [mm] | Inhibitory zone (Bacteroides fragilis) [mm] | Inhibitory zone (Clostridium novyi) [mm] | Inhibitory zone (Candida albicans [1]) [mm] | Inhibitory zone (Epidermophyton floccosum [2]) [mm] | MIC (Epidermophyton floccosum [3]; [21]) [mg/L] | Concentration (Entamoeba histolytica [4]) [µg/mL] | Inhibitory zone (Cutibacterium acnes) [mm] | Inhibitory zone (Saccharomyces cerevisiae [6]) [mm] | MIC (Saccharomyces cerevisiae [7]; [22]) [mg/L] | Concentration (Tritrichomonas suis [10]) [µg/mL] | Inhibitory zone (Streptococcus pyogenes) [mm] | Concentration (Trichomonas vaginalis [12]) [µg/mL] | Concentration (Trichomonas vaginalis [13]) [µg/mL] | Concentration (Trichomonas vaginalis [14]) [µg/mL] | Inhibitory zone (Trichophyton benhamiae [15]) [mm] | MIC (Trichophyton benhamiae [16]; [23]) [mg/L] | MIC (Candida albicans [17]; [24]) [mg/L] | Concentration (Entamoeba histolytica [18]) [µg/mL] | Concentration (Trichomonas vaginalis [20]) [µg/mL] | further results
CC(=O)O[C@@H]1[C@@H](O)CN[C@@H]1Cc1ccc(C)cc1 | 0 | 0 | 0 | 0 | 8 | 16 (≈ 64.2 µM) | 4 | 0 | 0 | 1 (≈ 4.01 µM) | 0.5 | 0 | 8 | 2 | 4 | 10 | 4 (≈ 16 µM) | 8 (≈ 32.1 µM) | 2 | – | Concentration (Entamoeba histolytica [5]): 1 µg/mL; Concentration (Tritrichomonas suis [8]): 16 µg/mL; Concentration (Tritrichomonas suis [9]): 1 µg/mL; Concentration (Tritrichomonas suis [11]): 4 µg/mL
COc1cccc(C[C@H]2NC[C@H](O)[C@H]2OC(C)=O)c1 | 10 | 10 | 15 | 0 | 8 | > 32 | 32 | 12 | 0 | 8 (≈ 30.2 µM) | 8 | 0 | 32 | 8 | 16 | 10 | > 32 | > 32 | 16 | 4 | Concentration (Entamoeba histolytica [19]): 8 µg/mL; Concentration (Tritrichomonas suis [11]): 16 µg/mL
COc1ccc(C[C@H]2NC[C@H](O)[C@H]2OC(C)=O)cc1 [ANISOMYCIN] | – | 10 | – | – | – | – | – | – | 13 | – | – | – | – | – | – | – | – | – | – | – | MIC (Epidermophyton floccosum [3]): 16 mg/L (≈ 60.3 µM); MIC (Saccharomyces cerevisiae [7]): 0.25 mg/L (≈ 0.942 µM); MIC (Trichophyton benhamiae [16]): 2 mg/L (≈ 7.54 µM); MIC (Candida albicans [17]): 4 mg/L (≈ 15.1 µM)
Cc1ncc([N+](=O)[O-])n1CCO [METRONIDAZOLE] | 0 | 20 | 25 | 0 | 8 | > 32 | 0.25 | 0 | – | > 32 | 0.12 | 0 | 0.5 | 0.12 | 0.25 | 0 | > 32 | > 32 | 0.12 | 0.06 | Concentration (Tritrichomonas suis [8]): 0.5 µg/mL; Concentration (Tritrichomonas suis [9]): 0.25 µg/mL
COc1ccc(C[C@H]2NC[C@H](O)[C@H]2OC(C)=O)cc1 (racemic) | – | – | – | – | – | – | 4 | – | – | – | 1 | – | 2 | 0.5 | 1 | – | – | – | 2 | 0.25 | Concentration (Entamoeba histolytica [5]): 0.5 µg/mL; Concentration (Entamoeba histolytica [19]): 0.25 µg/mL; Concentration (Tritrichomonas suis [8]): 8 µg/mL; Concentration (Tritrichomonas suis [11]): 2 µg/mL
COc1ccc(C(c2ccccc2)[C@H]2NC[C@H](O)[C@H]2OC(C)=O)cc1 (stereo partly specified) | 10 | 0 | 20 | 0 | 10 | > 32 | – | 18 | 0 | > 32 | 16 | 13 | – | 32 | – | 0 | > 32 | > 32 | – | 16 | Concentration (Entamoeba histolytica [19]): 32 µg/mL; Concentration (Tritrichomonas suis [9]): 32 µg/mL
